# Experimental data as given in ChEMBL document CHEMBL4118192, “BET bromodomain ligands: Probing the WPF shelf to improve BRD4 bromodomain affinity and metabolic stability” (Bioorg Med Chem, 2018).
# Assays:
# [1] = Apparent half life in human liver microsomes at 3 uM; type: ADME, microsome; conditions: read-out: t1/2(app)
# [2] = biological target: Bromodomain-containing protein 4 (Homo sapiens, UniProt O60885); assay: Inhibition of human partial length BRD4 bromodomain 2 (K333 to E460 residues) expressed in bacterial expression system assessed as residual activity at 1 uM by BROMOscan assay relative to control
# [3] = biological target: Bromodomain-containing protein 9 (Homo sapiens) (UniProt Q9H8M2); assay: Inhibition of human partial length BRD9 (R130 to V259 residues) expressed in bacterial expression system assessed as residual activity at 1 uM by BROMOscan assay relative to control
# Chain of Bromodomain-containing protein 9 (Homo sapiens) (Q9H8M2 whole entry, the tested form may be a part): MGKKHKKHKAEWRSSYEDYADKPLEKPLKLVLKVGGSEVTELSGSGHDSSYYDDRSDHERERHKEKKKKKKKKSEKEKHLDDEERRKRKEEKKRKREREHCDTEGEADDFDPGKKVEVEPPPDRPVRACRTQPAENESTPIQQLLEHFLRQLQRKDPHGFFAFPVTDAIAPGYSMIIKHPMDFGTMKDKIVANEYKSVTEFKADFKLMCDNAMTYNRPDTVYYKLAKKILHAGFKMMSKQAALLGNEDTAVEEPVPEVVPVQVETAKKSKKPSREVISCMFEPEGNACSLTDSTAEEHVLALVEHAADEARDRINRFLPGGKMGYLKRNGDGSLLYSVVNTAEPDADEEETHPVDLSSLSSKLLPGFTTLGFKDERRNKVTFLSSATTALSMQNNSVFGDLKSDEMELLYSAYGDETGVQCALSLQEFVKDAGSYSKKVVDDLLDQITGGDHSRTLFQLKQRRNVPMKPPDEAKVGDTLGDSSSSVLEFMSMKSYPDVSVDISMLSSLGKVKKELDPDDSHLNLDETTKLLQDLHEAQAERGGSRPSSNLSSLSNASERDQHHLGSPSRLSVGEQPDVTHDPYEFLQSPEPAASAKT
# [4] = tested on: U-251; assay: Growth inhibition of human U251 cells at 10 uM after 48 hrs by sulforhodamine B assay relative to control; type: functional; conditions: U-251, 48 h, read-out: GI
# Method in brief: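 NCI-60 human cancer cell line screen, single dose of 10 μM for 48 h. Cellular protein content read by sulforhodamine B staining; growth inhibition expressed relative to untreated control.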
Structure (SMILES),half-life at 3 µM [1],Activity [2],Activity [3],inhibition of growth at 10 µM [4]
Cc1noc(C)c1-c1cc(O)cc(C(O)c2ccccc2)c1 (centres undefined),39.8 min,0.2%,100%,–
COc1ccccc1S(=O)(=O)Nc1ccc2c(c1)CN(C)C(=O)N2,–,–,–,50%
